# Screening results as filed in PubChem.
# Casp6 inh – inhibitors of human caspase-6; P55212; purified caspase-6, Z-VEID-R110 cleavage fluorescence; inhibition, % at 12.5 µM; 350,000 compounds, 0.53% hits; AID 686996;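 active = mean inhibition across replicates at least about 35%, with every replicate also reaching that limit, limit read from the data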
# NS3 helicase inh – HCV NS3 helicase inhibition; inhibition, % at 10.9 µM; 290,000 compounds, 0.56% hits; NS3 helicase DNA unwinding, Cy5 molecular beacon fluorescence;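 active = inhibition above the mean of all tested compounds plus 3 SD, set per campaign, cut at about 35% in these data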
#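 Test system: hepatitis C virus NS3 helicase domain fragment enzyme. Also added: annealed dual-labelled DNA beacon duplex, ATP-started. Timing: 60 min unwinding reaction at 25 °C after ATP addition. Technique: Cy5 fluorescence. Measure: % inhibition of unwinding.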
# DNMT1 block – DNMT1 (human) enzyme inhibition. inhibition (reported as % activation of signal), % at 10 µM. 360,000 compounds, 0.83% hits. DNMT1 molecular beacon, Hinp1I cleavage, fluorescence. P26358. AID 588458
# NSD2 HMT inh – inhibitors of human histone methyltransferase NSD2 | NSD2 peptide methylation, AlphaScreen, 120 min | O96028 | 310,000 compounds, 0.54% hits | inhibition, % at 12.5 µM | AID 743445
# Target sequence (O96028 whole entry, looked up): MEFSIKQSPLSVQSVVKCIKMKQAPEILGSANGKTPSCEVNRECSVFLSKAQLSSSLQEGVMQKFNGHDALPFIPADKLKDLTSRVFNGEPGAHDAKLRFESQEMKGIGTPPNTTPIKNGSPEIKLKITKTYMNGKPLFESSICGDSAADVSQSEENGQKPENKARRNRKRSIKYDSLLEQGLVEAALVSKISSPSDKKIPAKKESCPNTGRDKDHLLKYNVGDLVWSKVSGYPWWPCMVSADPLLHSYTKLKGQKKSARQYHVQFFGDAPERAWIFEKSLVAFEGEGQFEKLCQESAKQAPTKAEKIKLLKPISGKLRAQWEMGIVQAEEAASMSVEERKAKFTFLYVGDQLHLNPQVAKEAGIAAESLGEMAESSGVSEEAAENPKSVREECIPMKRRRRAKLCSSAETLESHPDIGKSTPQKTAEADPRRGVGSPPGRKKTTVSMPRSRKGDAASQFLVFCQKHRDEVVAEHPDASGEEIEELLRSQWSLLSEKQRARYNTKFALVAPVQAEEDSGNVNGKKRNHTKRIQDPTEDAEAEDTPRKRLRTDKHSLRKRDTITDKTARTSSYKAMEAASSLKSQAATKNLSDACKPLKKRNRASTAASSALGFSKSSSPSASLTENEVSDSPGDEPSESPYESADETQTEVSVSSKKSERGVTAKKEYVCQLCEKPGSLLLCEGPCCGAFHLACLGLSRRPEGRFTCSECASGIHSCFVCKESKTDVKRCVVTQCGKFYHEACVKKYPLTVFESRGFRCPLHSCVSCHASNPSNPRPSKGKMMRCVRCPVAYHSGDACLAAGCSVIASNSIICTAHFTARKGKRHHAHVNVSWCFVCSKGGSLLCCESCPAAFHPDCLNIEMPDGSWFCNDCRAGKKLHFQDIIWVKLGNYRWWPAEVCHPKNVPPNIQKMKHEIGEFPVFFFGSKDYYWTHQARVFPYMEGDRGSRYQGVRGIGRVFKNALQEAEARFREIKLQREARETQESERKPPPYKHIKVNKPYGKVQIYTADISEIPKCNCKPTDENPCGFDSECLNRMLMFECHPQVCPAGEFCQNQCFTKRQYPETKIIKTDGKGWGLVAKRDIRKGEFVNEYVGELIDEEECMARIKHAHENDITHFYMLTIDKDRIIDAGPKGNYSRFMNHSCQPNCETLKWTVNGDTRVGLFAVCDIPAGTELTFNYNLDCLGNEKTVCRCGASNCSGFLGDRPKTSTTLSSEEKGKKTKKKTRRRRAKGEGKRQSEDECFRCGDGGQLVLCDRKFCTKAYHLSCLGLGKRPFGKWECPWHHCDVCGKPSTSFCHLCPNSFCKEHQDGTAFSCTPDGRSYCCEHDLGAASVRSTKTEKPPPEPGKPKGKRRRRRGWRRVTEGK
# AlphaScreen art – counter-screen for NSD2 inhibitors: AlphaScreen artifacts; shares compounds with NSD2 HMT inh; AlphaScreen artifact counterscreen, preloaded methylated H4 peptide; AC35, µM (series often up to 10 µM); 1,500 compounds, 9.4% hits; AID 1053174; call rule not given here
# Numbers stand for hits; i = inactive; nt = no result given. This is a sample that favours compounds with a hit; in the whole collection about 1.5% have one here. Rule as the data show it, unless noted: active = inhibition above about 50%; inactive = the rest.
SMILES,Casp6 inh,NS3 helicase inh,DNMT1 block,NSD2 HMT inh,AlphaScreen art
CCC(=O)N1CC(=O)N2[C@H](CO)[C@H](c3ccc(C#Cc4cccc(F)c4)cc3)[C@H]2C1,i,nt,nt,nt,nt
O=C(NC1CCCC1)c1cc(-c2ccc(Cl)cc2Cl)on1,nt,i,i,88.6,i
CCCN1[C@@H]2c3ccc(-c4cccc(C(=O)N(C)C)c4)c(=O)n3C[C@@H]2[C@@H](CO)[C@@H]1C(=O)NCCOC,i,nt,nt,nt,nt
C[C@@H]1CN([C@@H](C)CO)C(=O)Cc2cc(NS(=O)(=O)c3ccccc3)ccc2O[C@H]1CN(C)Cc1ccc2c(c1)OCO2,i,nt,nt,nt,nt
CNCCOc1ccccc1-c1ccccc1,nt,i,i,76,i
CCc1nnc(NC(=O)CSc2nc3[nH]c(=O)cc(O)c3s2)s1,i,nt,i,i,nt
CC(=O)C1=C(O)C(=O)N(c2ccc(C(=O)O)cc2)C1c1ccc([N+](=O)[O-])cc1 (stereo not drawn),i,i,i,i,nt
CSCCC(NC(=O)C1CCCC1)c1nnc2ccccn12 (stereo not drawn),i,i,i,i,nt
CC(C)(C)NC(=O)C(c1ccco1)N(C(=O)Cn1nnc(-c2ccc(F)cc2)n1)c1ccccc1F (stereo not drawn),nt,i,i,50.1,i
CCNCCC(=O)N1c2ccccc2Sc2ccc(C(F)(F)F)cc21,i,i,i,78,i
O=C(O)C1CC(=O)N(c2ccc(F)cc2)C1 (stereo not drawn),nt,i,i,i,nt
CCOc1ccc(OCC)c(S(=O)(=O)NCCOC23CC4CC(CC(C4)C2)C3)c1,i,i,i,i,nt
CC1CN(Cc2c(O)ccc3c(=O)c(-c4ccccc4Cl)coc23)CC(C)O1 (stereo not drawn),i,i,i,61,i
Cc1ccc(OCCCC(=O)Nc2ccccc2C(F)(F)F)cc1,nt,i,i,54.2,i
NS(=O)(=O)c1ccc(N/N=C/c2ccncc2)cc1,i,i,i,127.9,i
Nn1cnnc1N/N=C/c1ccc(Cl)c([N+](=O)[O-])c1,i,i,i,116,i
C=CC1CN(S(=O)(=O)c2ccc(Br)cc2)C(=O)N1c1ccc(Br)cc1 (stereo not drawn),i,nt,nt,nt,nt
Cc1ccc(Nc2nc(-c3ccc(O)c(O)c3)cs2)nc1,i,i,nt,88,i
COC(=O)Nc1ccc2c(c1)N(C(=O)CCN(C)C)c1ccccc1CC2,i,i,i,105.0,i
O=C1C=CC(=O)c2c(O)c(N3CCN(CCOCCO)CC3)c(Br)c(O)c21,97,nt,98,81,i
O=C(c1cc(-c2ccc(Cl)cc2)n(-c2ccc(Cl)cc2)n1)N1CCOCC1,nt,i,i,58.1,i
Nn1cnnc1N/N=C/c1ccc(F)cc1,i,i,i,i,nt
O=C(CSc1nc2ccccc2o1)N/N=C/c1ccc(O)c(O)c1,63.0,i,i,116.2,2.2µM
Cc1cc2oc(=O)cc(CSc3nc(N)cc(N)n3)c2cc1C(C)C,nt,i,i,i,nt
CCOC(=O)Nc1ccc(=O)n(Cc2c(Cl)cccc2Cl)c1,nt,i,i,84.6,i
SMILES,Casp6 inh,NS3 helicase inh,DNMT1 block,NSD2 HMT inh,AlphaScreen art
O=C(C[C@@H]1C[C@H]2c3cc(NC(=O)Nc4ccccc4)ccc3O[C@H]2[C@H](CO)O1)NCc1cccc(F)c1,i,nt,nt,nt,nt
COc1ccc(NC(=O)CSc2nc(N)c(NC(=O)c3ccccc3F)c(=O)[nH]2)cc1,i,i,i,i,nt
N#CCCN(C(=O)CN1C(=O)NC2(CCCC2)C1=O)c1ccccc1F,nt,i,i,i,nt
Cc1ccc(-c2cc(C(=O)N/N=C/c3ccccc3)n[nH]2)o1,i,i,i,121.9,i
O=S(=O)(c1ccc(-c2nnco2)cc1)N1CCCCC1,i,i,i,92.5,i
CCN1CCN(CC(=O)n2c3c(c4ccccc42)CC(C)CC3)CC1 (stereo not drawn),nt,i,i,i,nt
C[C@H](CO)N1C[C@H](C)[C@@H](CN(C)Cc2ccccc2)Oc2c(NC(=O)c3cnccn3)cccc2C1=O,i,nt,nt,nt,nt
CO[C@@H]1CN(C)C(=O)c2cc(NS(=O)(=O)c3ccccc3)ccc2OC[C@@H](C)N(Cc2nccs2)C[C@H]1C,i,nt,nt,nt,nt
CCCCN1C(=O)C(=Nc2cccc3cnccc23)c2ccccc21,i,i,i,73.9,i
COc1ccc(C(c2c(C)n(C)n(-c3ccccc3)c2=O)c2c(C)n(C)n(-c3ccccc3)c2=O)cc1OC,i,i,i,i,nt
